Source: PubChem BioAssay
Inconclusive results are not listed.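 The calls were made as follows, unless noted: active = RAM network inhibition above 8.4% in each of two replicates, 3 SD over the compound average; inconclusive = above 8.4% inhibition in only one replicate; inactive = 8.4% inhibition or less in each replicate.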

Columns and labels:
[1] = S. cerevisiae growth inhibition in permissive medium (OD615), pilot counter-assay for S. cerevisiae lifespan shortening project, permissive growth control (AID 705;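 active = growth inhibition above 25% in both replicates, a cutoff set 3 SD above the mean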); conditions: OD615, 24 h, at 10 µM, active compounds read high
Outline: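 Material: engineered DeaD yeast; Compound: one dose 10 µM, DMSO 0.25% final; Detection: absorbance (optical density) at 615 nm; Buffer or medium: permissive raffinose/galactose medium; Timing: 24 h exposure, 30 °C.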

[2] = S. cerevisiae growth inhibition in restrictive medium, OD615, pilot screen, restrictive growth control, yeast lifespan reduction project (AID 706;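 active = growth inhibition above a set limit, 3 SD over mean compound inhibition, in both replicates, cut at about 43% in these data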;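 also: modified DeaD lifespan yeast strain shifted to restrictive glucose medium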); conditions: OD615, 48 h, at 10 µM, active compounds read high
Outline: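 Buffer or medium: restrictive glucose medium (CSMM-D); test system: modified S. cerevisiae; doses: single dose of 10 µM compound final, 0.25% DMSO; schedule: 48 h compound exposure at 30 °C; detection: absorbance (optical density) measured at 615 nm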

[3] = doxorubicin toxicity protection in MRP-1 cells – H69AR cells, CellTiter-Glo, duplicate, MRP-1 activator project, pilot screen (AID 807;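 active = viability increase at or above a cutoff of the median across tested compounds plus 3 SD, cut at about 8.5% in these data, passing the limit was not always enough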;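 also: compound pretreatment 18-22 h then 72 h combined with doxorubicin; 0% = doxorubicin alone and 100% = vehicle without doxorubicin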); conditions: H69AR viability with doxorubicin, CellTiter-Glo luminescence; at 10 µM; active compounds read high
[4] = viability of HCT116 without oncogenic beta-catenin – human colon tumor cells, pilot screen (AID 823;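 active = cell viability at or below a set limit in both duplicate runs, the limit being the all-compound median minus 4 SD, cut at about 23% in these data, passing the limit was not always enough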;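 also: 0% = wells killed by 20 µM Hyamine and 100% = untreated DMSO cell wells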); conditions: HCT116 beta-catenin knockout viability, CellTiter-Glo, 60 h; at 10 µM; active compounds read low
[5] = viability of PTEN-null HCT116 cells – cell-based, HCT116 clonal line, CellTiter-Glo, pilot screen (AID 824;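 active = viability at or below 27.92% in each of two runs, the all-compound median minus 4 SD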;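 also: 0% = 20 µM Hyamine control and 100% = vehicle cell control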); conditions: HCT116 PTEN-deleted viability, 60 h, at 10 µM, active compounds read low
[6] = RAM pathway blockade in budding yeast – dse1pr::URA3 reporter, 5-FOA selection, pilot screen (AID 869;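 active = inhibition over a set limit, the all-compound mean plus 3 SD, in both replicate runs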;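 also: 0% = DMSO wells with no growth and 100% = 10 µM 1-NA-PP1 with full growth; RAM network block rescues cells from 5-FOA so hits raise OD615 growth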); conditions: S. cerevisiae dse1pr::URA3 5-FOA growth, OD615, 2 d; at 10 µM; active compounds read high; strain carries analog-sensitive mutant Cbk1 kinase
[7] = RAM signaling pathway blockade in yeast – S. cerevisiae, Pdr1DBD-CYC8 efflux-inhibited sensitized strain, primary screen (AID 1298);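 also: 0% = DMSO untreated cells without growth and 100% = 10 µM 1-NA-PP1 full growth; higher means more yeast growth rescued from 5-FOA killing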; conditions: S. cerevisiae cbk1-as DSE1-URA3 strain, 5-FOA growth OD615, 2 d; at 50 µM; active compounds read high

COC(=O)CSC1=C(C#N)C(c2ccc(C(C)C)cc2)CC(=O)N1 (stereo not given)
inactive: growth inhibition [1] -0.135% | growth inhibition [2] -3.29% | viability increase [3] 0.86% | viability [4] 89.8% | viability [5] 89.3% | inhibition [6] 3.04% | RAM network inhibition [7] 4.09%

N#CC1=C2C=CC=CN2CC1=O
inactive: growth inhibition [1] -23.9% | growth inhibition [2] -15.7% | viability increase [3] -2.42% | viability [4] 91.2% | viability [5] 93.1% | inhibition [6] 1.7% | RAM network inhibition [7] 2.23%

Cc1nn2c(=O)cc(CSc3nc4ccccc4[nH]3)nc2s1
inactive: growth inhibition [1] -3.92% | growth inhibition [2] 2.41% | viability increase [3] -2.31% | viability [4] 103% | viability [5] 103% | inhibition [6] 1.35% | RAM network inhibition [7] 0.17%

Cc1[nH]c2ccccc2c1Cc1nnc(SCC(N)=O)o1
inactive: growth inhibition [1] 5.65% | growth inhibition [2] -5.42% | viability increase [3] -0.41% | viability [4] 100% | viability [5] 102% | inhibition [6] 1.88% | RAM network inhibition [7] 1.36%

CCSc1nc2c(cnn2-c2ccc(C)c(C)c2)c(=O)[nH]1
inactive: growth inhibition [1] -2.47% | growth inhibition [2] -2.05% | viability increase [3] -1% | viability [4] 98.8% | viability [5] 94.2% | inhibition [6] 1.42% | RAM network inhibition [7] 7.85%

Nc1nnc(N2CCc3ccccc32)s1
inactive: growth inhibition [1] -1.08% | growth inhibition [2] 16.4% | viability increase [3] -4.19% | viability [4] 105% | viability [5] 102% | inhibition [6] 0.805% | RAM network inhibition [7] 0.42%

CC1(C)C(=O)OC(c2cc(Br)ccc2O)C(C)(C)C1=O (stereo not given)
inactive: growth inhibition [1] -8.82% | growth inhibition [2] -1.84% | viability increase [3] -2.35% | viability [4] 90.2% | viability [5] 82.1% | inhibition [6] -0.355% | RAM network inhibition [7] 4.3%

Cc1ccc(C)c(N(C)S(=O)(=O)c2cccc3nsnc23)c1
inactive: growth inhibition [1] -6.8% | growth inhibition [2] -6.89% | viability increase [3] -3.51% | viability [4] 79.5% | viability [5] 75.5% | inhibition [6] 0.92% | RAM network inhibition [7] 7.63%

CC(C)CC1(C(=O)O)NC(c2ccccc2O)C2C(=O)N(C(C)C)C(=O)C21 (stereo not given)
inactive: growth inhibition [1] 3.45% | growth inhibition [2] 3.48% | viability increase [3] -0.07% | viability [4] 102% | viability [5] 99.3% | inhibition [6] 1.27% | RAM network inhibition [7] 3.59%

CSc1cccc(NS(=O)(=O)c2cccc3nsnc23)c1
inactive: growth inhibition [1] -5.26% | growth inhibition [2] -8.19% | viability increase [3] -0.51% | viability [4] 88.6% | viability [5] 93.3% | inhibition [6] 0.885% | RAM network inhibition [7] 2.44%

CCC(=O)NC(c1ccccc1)c1nc2ccccc2[nH]1 (stereo not given)
inactive: growth inhibition [1] -12.9% | growth inhibition [2] -14.2% | viability increase [3] -0.96% | viability [4] 100% | viability [5] 97.4% | inhibition [6] 1.48% | RAM network inhibition [7] 0.62%

CC(C)N(Cc1nc(-c2ccc(Cl)cc2)no1)C(=O)CCC1CCCC1
inactive: growth inhibition [1] -13.1% | growth inhibition [2] -14.6% | viability increase [3] -0.03% | viability [4] 70.3% | viability [5] 74.4% | inhibition [6] 0.865% | RAM network inhibition [7] 8.34%

CC(=O)Oc1cccc(N2C(=O)C3C(C2=O)C2C=CC3C23CC3)c1 (stereo not given)
inactive: growth inhibition [1] -8.98% | growth inhibition [2] -8.59% | viability increase [3] -0.99% | viability [4] 96.9% | viability [5] 101% | inhibition [6] 0.125% | RAM network inhibition [7] 0.63%

Cn1c(=O)n(C)c2cc(CN3C(=O)OC(C)(C)C3(C)O)ccc21 (stereo not given)
inactive: growth inhibition [1] 2.22% | growth inhibition [2] 0.365% | viability increase [3] -1.11% | viability [4] 105% | viability [5] 95.2% | inhibition [6] 0.09% | RAM network inhibition [7] 4.45%

COc1ccc(N2CCN(C(=O)c3ccc(CNc4c(N5CCOCC5)c(=O)c4=O)cc3)CC2)cc1
inactive: growth inhibition [1] 5.2% | growth inhibition [2] 8.53% | viability increase [3] -3.13% | viability [4] 96.2% | viability [5] 98.5% | inhibition [6] -0.255% | RAM network inhibition [7] -1.5%

Cc1ccc(C2c3c(oc4cc(C)c(C)cc4c3=O)C(=O)N2CCCN2CCOCC2)cc1 (stereo not given)
inactive: growth inhibition [1] -5.16% | growth inhibition [2] -18.6% | viability increase [3] -4.87% | viability [4] 83.3% | viability [5] 90% | inhibition [6] 3.33% | RAM network inhibition [7] -0.94%

O=S(=O)(NCc1csc(-c2cccnc2)n1)c1cccs1
inactive: growth inhibition [1] 5.38% | growth inhibition [2] -1.74% | viability increase [3] -0.79% | viability [4] 98% | viability [5] 90% | inhibition [6] 1.69% | RAM network inhibition [7] 1.3%

CCCN1CCN(C(=O)Cn2ncc3ccccc32)CC1
inactive: growth inhibition [1] -12.4% | growth inhibition [2] -16.9% | viability increase [3] -2.31% | viability [4] 100% | viability [5] 98.2% | inhibition [6] 1.26% | RAM network inhibition [7] 3.84%

C=CCn1cc(C(=O)NCc2cccnc2)c(=O)c2cc(S(=O)(=O)N(CC)CC)ccc21
inactive: growth inhibition [1] -7.53% | growth inhibition [2] -8.9% | viability increase [3] -3.95% | viability [4] 103% | viability [5] 97% | inhibition [6] 1.33% | RAM network inhibition [7] 0.51%

CC(=O)c1ccc(N2CCN(C(=O)c3cc4c(-c5ccccc5F)nn(C)c4s3)CC2)cc1
inactive: growth inhibition [1] 3.9% | growth inhibition [2] 2.33% | viability increase [3] -2.9% | viability [4] 66% | viability [5] 78% | inhibition [6] 2.27% | RAM network inhibition [7] 6.5%

Cc1ccc(-c2nnc3n2N=C(c2ccc(Br)cc2)CS3)cc1
inactive: growth inhibition [1] 1.27% | growth inhibition [2] 15.8% | viability increase [3] -2.58% | viability [4] 102% | viability [5] 90.5% | inhibition [6] 2.41% | RAM network inhibition [7] 4.62%

CCOC12NC(=O)CC(=O)N1C(c1ccccc1)=CS2 (stereo not given)
inactive: growth inhibition [1] -16% | growth inhibition [2] -6.23% | viability increase [3] 2.97% | viability [4] 100% | viability [5] 104% | inhibition [6] 1.85% | RAM network inhibition [7] 6.38%

COc1ccc(N2C(=O)CCC(C(=O)NCc3ccccn3)C2c2ccc(OC)c(OC)c2)cc1 (stereo not given)
inactive: growth inhibition [1] -3.9% | growth inhibition [2] 6.09% | viability increase [3] -1.53% | viability [4] 98.3% | viability [5] 100% | inhibition [6] 1.01% | RAM network inhibition [7] -0.31%

COC(=O)N1CC(C)N(C(=O)OC)CC1C (stereo not given)
inactive: growth inhibition [1] -8.79% | growth inhibition [2] 3.85% | viability increase [3] -2.14% | viability [4] 95.2% | viability [5] 95.6% | inhibition [6] 0.745% | RAM network inhibition [7] 6.61%

C=CCOC(=O)C1=C(C)N=C2SCCC(=O)N2C1c1ccc(OC(=O)c2ccco2)cc1 (stereo not given)
inactive: growth inhibition [1] 5.35% | growth inhibition [2] 24.3% | viability increase [3] -0.72% | viability [4] 94.2% | viability [5] 85.8% | inhibition [6] 1.94% | RAM network inhibition [7] 5.69%
